Activity calls are given as the source filed them. The rule behind the calls is not given here.
What was measured:
Mus musculus [1] = assay: Anticonvulsant activity in F1 albino mouse assessed as protection against subcutaneous pentylenetetrazole-induced seizures at 300 mg/kg, ip after 0.25 hrs; type: functional, organism-based; set-up: dose 300 mg/kg
Procedure, shortened: (§1)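 Male albino F-1 mice (18–25 g), groups of 1–5 (rotorod 2–8). Compound given ip as a suspension in 0.5% methylcellulose at 30, 100 and 300 mg/kg. Seizures by maximal electroshock or subcutaneous pentylenetetrazole; neurotoxicity by rotorod. Read at 0.5 and 4 h, with some at 0.25, 1 and 2 h. Value is the minimum active dose, with protected (or toxic)/tested animals.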

Mus musculus [2] = assay: Anticonvulsant activity in F1 albino mouse assessed as protection against subcutaneous pentylenetetrazole-induced seizures at 300 mg/kg, ip after 0.5 hrs; type: functional, organism-based; set-up: dose 300 mg/kg; procedure, shortened: as §1
Rattus norvegicus = species on record: Rattus norvegicus; assay: Selectivity ratio of Ki for adenosine A1 receptor in rat brain cortical membrane to Ki for adenosine A2A receptor in rat brain striatal membrane; type: cell membranes
Procedure, shortened: (§2)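 Ki ratios from radioligand competition binding. Rat A1 used brain cortical membranes and rat A2A used brain striatal membranes. Human A1 and A2A used membranes of CHO cells expressing the receptors. A1 radioligand [³H]CCPA; A2A radioligand [³H]MSX-2. Potent compounds were tested at 6–7 concentrations spanning 3 orders of magnitude.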

Mus musculus [3] = assay: Anticonvulsant activity in F1 albino mouse assessed as protection against maximal electroshock-induced seizures at 300 mg/kg, ip after 0.5 hrs; type: functional, organism-based; set-up: dose 300 mg/kg; procedure, shortened: as §1
Mus musculus [4] = assay: Neurotoxicity in F1 albino mouse assessed as minimal motor impairment at 300 mg/kg, ip after 4 hrs by rotorod test; type: toxicity, organism-based; set-up: dose 300 mg/kg, route intraperitoneal; details: in vivo; procedure, shortened: as §1
Mus musculus [5] = assay: Anticonvulsant activity in F1 albino mouse assessed as protection against subcutaneous pentylenetetrazole-induced seizures at 300 mg/kg, ip after 1 hr; type: functional, organism-based; set-up: dose 300 mg/kg; procedure, shortened: as §1
Mus musculus [6] = assay: Neurotoxicity in F1 albino mouse assessed as minimal motor impairment at 300 mg/kg, ip after 0.25 hrs by rotorod test; type: toxicity, organism-based; set-up: dose 300 mg/kg, route intraperitoneal; details: in vivo; procedure, shortened: as §1
Adenosine receptor A2a [7] = target: Adenosine receptor A2a (Rattus norvegicus, UniProt P30543); assay: Displacement of [3H]MSX-2 from adenosine A2A receptor in rat brain striatal membrane; type: cell membranes
Chain of Adenosine receptor A2a (Rattus norvegicus, UniProt P30543) (P30543 whole entry): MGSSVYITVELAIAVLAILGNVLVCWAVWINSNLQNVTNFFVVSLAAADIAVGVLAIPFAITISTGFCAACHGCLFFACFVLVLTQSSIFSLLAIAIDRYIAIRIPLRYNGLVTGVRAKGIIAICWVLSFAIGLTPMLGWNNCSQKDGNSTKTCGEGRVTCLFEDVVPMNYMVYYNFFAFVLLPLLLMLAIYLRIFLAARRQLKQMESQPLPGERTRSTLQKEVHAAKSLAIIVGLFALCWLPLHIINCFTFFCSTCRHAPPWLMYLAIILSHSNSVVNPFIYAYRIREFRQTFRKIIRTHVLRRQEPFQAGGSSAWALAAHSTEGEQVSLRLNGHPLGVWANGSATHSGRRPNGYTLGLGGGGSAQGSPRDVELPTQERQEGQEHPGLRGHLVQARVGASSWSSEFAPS

Mus musculus [8] = assay: Anticonvulsant activity in F1 albino mouse assessed as protection against subcutaneous pentylenetetrazole-induced seizures at 300 mg/kg, ip after 4 hrs; type: functional, organism-based; set-up: dose 300 mg/kg; procedure, shortened: as §1
Adenosine receptor A1 [9] = target: T1, Adenosine receptor A1 (Rattus norvegicus, UniProt P25099); assay: Displacement of [3H]CCPA from adenosine A1 receptor in rat brain cortical membrane; type: cell membranes
T1 sequence (P25099 whole entry): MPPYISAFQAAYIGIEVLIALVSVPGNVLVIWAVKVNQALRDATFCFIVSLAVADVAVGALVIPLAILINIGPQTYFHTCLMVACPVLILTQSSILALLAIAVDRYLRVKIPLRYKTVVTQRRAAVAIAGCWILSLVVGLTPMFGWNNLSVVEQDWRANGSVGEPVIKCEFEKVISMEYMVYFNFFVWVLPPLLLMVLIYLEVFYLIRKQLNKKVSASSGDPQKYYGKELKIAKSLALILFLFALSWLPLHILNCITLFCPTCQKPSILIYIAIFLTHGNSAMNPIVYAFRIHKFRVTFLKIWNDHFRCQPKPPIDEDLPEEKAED

Mus musculus [10] = assay: Neurotoxicity in F1 albino mouse assessed as minimal motor impairment at 100 mg/kg, ip after 0.5 hrs by rotorod test; type: toxicity, organism-based; set-up: dose 100 mg/kg, route intraperitoneal; details: in vivo; procedure, shortened: as §1
[11] = target: T2, Adenosine receptor A1 (Rattus norvegicus) (UniProt P25099); assay: Displacement of [3H]CCPA from adenosine A1 receptor in rat brain cortical membrane at 25 uM; type: cell membranes
T2 sequence (whole entry): T1 sequence (P25099 whole entry)

Mus musculus [12] = assay: Anticonvulsant activity in F1 albino mouse assessed as protection against maximal electroshock-induced seizures at 300 mg/kg, ip after 4 hrs; type: functional, organism-based; set-up: dose 300 mg/kg; procedure, shortened: as §1
Mus musculus [13] = assay: Anticonvulsant activity in F1 albino mouse assessed as protection against maximal electroshock-induced seizures at 300 mg/kg, ip after 0.25 hrs; type: functional, organism-based; set-up: dose 300 mg/kg; procedure, shortened: as §1
Mus musculus [14] = assay: Neurotoxicity in F1 albino mouse assessed as minimal motor impairment at 300 mg/kg, ip after 1 hr by rotorod test; type: toxicity, organism-based; set-up: dose 300 mg/kg, route intraperitoneal; details: in vivo; procedure, shortened: as §1
Mus musculus [15] = assay: Anticonvulsant activity in F1 albino mouse assessed as protection against maximal electroshock-induced seizures at 300 mg/kg, ip after 1 hr; type: functional, organism-based; set-up: dose 300 mg/kg; procedure, shortened: as §1
Adenosine receptor A1 [16] = target: T3, Adenosine receptor A1 (Homo sapiens, UniProt P30542); assay: Displacement of [3H]CCPA from human recombinant adenosine A1 receptor expressed in CHO cells; type: cell-based
T3 sequence (P30542 whole entry): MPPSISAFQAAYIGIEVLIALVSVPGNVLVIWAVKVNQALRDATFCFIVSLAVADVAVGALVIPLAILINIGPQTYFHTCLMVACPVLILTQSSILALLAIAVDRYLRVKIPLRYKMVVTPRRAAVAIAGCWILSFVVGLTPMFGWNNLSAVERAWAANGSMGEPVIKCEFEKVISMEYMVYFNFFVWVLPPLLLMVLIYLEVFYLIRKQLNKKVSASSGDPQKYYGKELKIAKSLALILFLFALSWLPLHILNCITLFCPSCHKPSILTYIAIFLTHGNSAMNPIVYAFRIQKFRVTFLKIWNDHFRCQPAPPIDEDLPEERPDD

[17] = target: T4, Adenosine receptor A2b (Homo sapiens) (UniProt P29275); assay: Displacement of [3H]PSB-603 from human recombinant adenosine A2B receptor expressed in CHO cells at 10 uM; type: cell-based
T4 sequence (whole entry): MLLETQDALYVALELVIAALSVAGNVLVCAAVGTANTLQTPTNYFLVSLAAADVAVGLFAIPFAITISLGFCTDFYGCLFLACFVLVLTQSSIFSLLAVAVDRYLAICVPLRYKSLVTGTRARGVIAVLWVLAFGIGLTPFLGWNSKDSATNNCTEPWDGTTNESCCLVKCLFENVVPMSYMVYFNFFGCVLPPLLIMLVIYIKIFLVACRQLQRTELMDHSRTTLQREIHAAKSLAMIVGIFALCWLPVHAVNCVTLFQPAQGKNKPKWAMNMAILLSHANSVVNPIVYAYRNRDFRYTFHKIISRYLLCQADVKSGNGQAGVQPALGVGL
Procedure, shortened: (§3)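 CHO cell membranes expressing the human receptor. Radioligands: A1 [3H]CCPA; A2B [3H]ZM241385 or [3H]PSB-603; A3 [3H]PSB-11. […] Potent compounds run at 6–7 concentrations spanning 3 orders of magnitude; Ki ± SEM.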

[18] = target: T5, Adenosine receptor A1 (Homo sapiens) (UniProt P30542); assay: Displacement of [3H]CCPA from human recombinant adenosine A1 receptor expressed in CHO cells at 10 uM; type: cell-based; procedure, shortened: as §3
T5 sequence (whole entry): T3 sequence (P30542 whole entry)

Mus musculus [19] = assay: Neurotoxicity in F1 albino mouse assessed as minimal motor impairment at 300 mg/kg, ip after 0.5 hrs by rotorod test; type: toxicity, organism-based; set-up: dose 300 mg/kg, route intraperitoneal; details: in vivo; procedure, shortened: as §1
Adenosine receptor A3 = target: T6, Adenosine receptor A3 (Homo sapiens, UniProt P0DMS8); assay: Displacement of [3H]PSB-11 from human recombinant adenosine A3 receptor expressed in CHO cells; type: cell-based
T6 sequence (P0DMS8 whole entry): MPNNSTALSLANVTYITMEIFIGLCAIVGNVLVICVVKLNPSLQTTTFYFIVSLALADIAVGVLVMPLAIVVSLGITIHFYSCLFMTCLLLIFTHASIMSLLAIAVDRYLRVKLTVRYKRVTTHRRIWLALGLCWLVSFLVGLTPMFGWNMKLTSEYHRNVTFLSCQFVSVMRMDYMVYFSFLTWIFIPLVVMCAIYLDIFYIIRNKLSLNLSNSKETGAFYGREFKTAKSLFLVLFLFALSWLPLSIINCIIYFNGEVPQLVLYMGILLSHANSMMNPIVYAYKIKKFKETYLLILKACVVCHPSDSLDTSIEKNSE

CHO = assay: Selectivity ratio of Ki for human recombinant adenosine A2A receptor expressed in CHO cells to Ki for adenosine A2A receptor in rat brain striatal membrane; type: cell-based; procedure, shortened: as §2
Adenosine receptor A2a [20] = target: Adenosine receptor A2a (Homo sapiens, UniProt P29274); assay: Displacement of [3H]MSX-2 from human recombinant adenosine A2A receptor expressed in CHO cells; type: cell-based
Chain of Adenosine receptor A2a (Homo sapiens, UniProt P29274) (P29274 whole entry): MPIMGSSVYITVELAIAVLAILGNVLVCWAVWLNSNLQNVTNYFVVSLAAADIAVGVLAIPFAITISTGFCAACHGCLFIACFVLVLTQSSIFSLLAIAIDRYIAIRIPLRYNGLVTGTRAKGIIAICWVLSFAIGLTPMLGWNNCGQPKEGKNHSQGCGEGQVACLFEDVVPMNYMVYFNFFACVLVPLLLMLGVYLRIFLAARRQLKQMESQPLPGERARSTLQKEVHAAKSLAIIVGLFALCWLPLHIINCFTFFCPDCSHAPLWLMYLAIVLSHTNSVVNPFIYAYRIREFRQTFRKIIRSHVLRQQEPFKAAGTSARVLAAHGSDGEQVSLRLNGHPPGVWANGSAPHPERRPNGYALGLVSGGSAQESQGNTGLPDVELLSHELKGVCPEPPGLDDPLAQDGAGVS

[21] = target: T7, Adenosine receptor A3 (Homo sapiens) (UniProt P0DMS8); assay: Displacement of [3H]PSB-11 from human recombinant adenosine A3 receptor expressed in CHO cells at 10 uM; type: cell-based; procedure, shortened: as §3
T7 sequence (whole entry): T6 sequence (P0DMS8 whole entry)

Adenosine receptor A2b = target: T8, Adenosine receptor A2b (Homo sapiens, UniProt P29275); assay: Displacement of [3H]PSB-603 from human recombinant adenosine A2B receptor expressed in CHO cells; type: cell-based; procedure, shortened: as §3
T8 sequence (P29275 whole entry): T4 sequence (whole entry)

Row | Structure (SMILES) | Activity (Mus musculus [1]) | Activity (Mus musculus [2]) | Ratio Ki (Rattus norvegicus) | Activity (Mus musculus [3]) | Activity (Mus musculus [4]) | Activity (Mus musculus [5]) | Activity (Mus musculus [6]) | Ki (Adenosine receptor A2a [7]) | Activity (Mus musculus [8]) | Ki (Adenosine receptor A1 [9]) | inhibition [11] | Activity (Mus musculus [12]) | Activity (Mus musculus [13]) | Activity (Mus musculus [14]) | Activity (Mus musculus [15]) | Ki (Adenosine receptor A1 [16]) | inhibition [17] | Activity (Mus musculus [19]) | Ki (Adenosine receptor A3) | Ki (Adenosine receptor A2a [20]) | further results
1 | Cn1c(=O)c2c(nc3n2CCCCN3C2CCC(O)CC2)n(C)c1=O (mixture of isomers) | inactive | Active | 7 | inactive | Non-toxic | inactive | Non-toxic | 3810 nM | inactive | ≥ 25 µM | 44% | inactive | inactive | Non-toxic | inactive | – | – | – | – | – | Activity (Mus musculus [10]): Non-toxic
2 | Cn1c(=O)c2c(nc3n2CCCN3C2CCCCC2)n(C)c1=O | inactive | Active | > 31 | inactive | Non-toxic | inactive | Non-toxic | 810 nM | inactive | ≥ 25 µM | 39% | inactive | inactive | Non-toxic | inactive | > 10 µM | 0% | Non-toxic | > 10 µM | 1610 nM | inhibition [18]: 37%; Ratio Ki (CHO): 2; inhibition [21]: 12%; Ki (Adenosine receptor A2b): > 10 µM
3 | Cn1c(=O)c2c(nc3n2CCCN3C2CCCCCC2)n(C)c1=O | inactive | inactive | 4 | inactive | Non-toxic | inactive | Non-toxic | 2670 nM | inactive | > 10 µM | 4% | inactive | inactive | Non-toxic | inactive | > 10 µM | 0% | Non-toxic | > 10 µM | 1160 nM | inhibition [18]: 41%; inhibition [21]: 6%; Ki (Adenosine receptor A2b): > 10 µM
4 | CC(=O)O[C@H]1CC[C@H](N2CCCn3c2nc2c3c(=O)n(C)c(=O)n2C)CC1 | inactive | inactive | > 2 | inactive | Non-toxic | inactive | Non-toxic | 6200 nM | inactive | > 10 µM | 5% | inactive | inactive | Non-toxic | inactive | > 10 µM | 0% | Non-toxic | > 10 µM | 21900 nM | inhibition [18]: 5%; Ratio Ki (CHO): 3; inhibition [21]: 27%; Ki (Adenosine receptor A2b): > 10 µM
5 | Cn1c(=O)c2c(nc3n2CCCN3C2CCC2)n(C)c1=O | inactive | inactive | > 5 | inactive | Non-toxic | inactive | Non-toxic | 1930 nM | inactive | ≥ 10 µM | 39% | inactive | inactive | Non-toxic | inactive | 10.3 µM | 21% | Non-toxic | > 10 µM | 847 nM | inhibition [21]: 5%; Ki (Adenosine receptor A2b): > 10 µM

Reference: ChEMBL document CHEMBL2150901, “Synthesis and biological activity of tricyclic cycloalkylimidazo-, pyrimido- and diazepinopurinediones” (Eur J Med Chem, 2011)
